Compound activity deposited in PubChem by Sanford-Burnham Center for Chemical Genomics.
Only some compounds are listed: those with a hit (about 1.3% of all), similar ones and a draw of the others.
Diaphorase inh = diaphorase inhibition or chemical oxidation counter-screen; diaphorase resazurin-to-resorufin fluorescence, NADH, 16 min; bacterial (C. kluyveri) enzyme, not human; inhibition, % at 20 µM; actives 0.69% (n = 190,000); AID 1217;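 active = primary screen inhibition at 20 µM above a set limit, cut at about 50% in these data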
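controls = No-NADH positive control and DMSO neutral control | system = Clostridium kluyveri diaphorase enzyme | timing = reaction incubation of 16 min at room temperature | signal = resorufin fluorescence 544/590 nm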
G6PDH CS = inhibits Leuconostoc G6PDH, flagging false hits in G6PDH-based assays. Purified L. mesenteroides G6PDH, diaphorase/resazurin coupled fluorescence, 45 min. inhibition, % at 5 µM. actives 0.12% (n = 200,000). AID 1020; in the data active = inhibition above about 50%
HKDC1 inhibitor = blocks human hexokinase HKDC1 activity | Q2TB90 | recombinant HKDC1, G6PDH/diaphorase resazurin coupled fluorescence | inhibition, % at 20 µM | actives 0.16% (n = 340,000) | AID 493160;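 active = inhibition above about 35% when tested at 20 µM, limit read from the data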
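Test system: recombinant HKDC1 (HK5) hexokinase enzyme, produced in-house; Amount: enzyme 5 µg/mL final; Buffer or medium: Tris pH 8.0 buffer with MgCl2, Tween-20, BSA, BME; Reagent: glucose and ATP substrates; Doses: 20 µM test compound, 1% DMSO; Incubation: 90 min reaction incubation at room temperature, dark; Detection: resorufin fluorescence at 613 nm.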
PfG6PD inh = PfG6PD (Plasmodium falciparum) enzyme inhibition. PfGluPho enzyme, NADPH resazurin-diaphorase fluorescence. inhibition, % at 20 µM. actives 0.78% (n = 350,000). AID 504690;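 active = inhibition reaching at least a set limit at 20 µM in the primary screen, cut at about 59% in these data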
Large screens that a line does not name were inactive.

O=C(O)/C(=C\c1cccc(OCc2ccccc2)c1)c1ccc(F)cc1	none (no result: Diaphorase inh, G6PDH CS)
CC(=O)Nc1cccc(NS(=O)(=O)c2cc3c4c(c2)CCN4C(=O)CC3)c1	none (no result: Diaphorase inh, G6PDH CS)
O=C(O)c1cc(-c2ccc(/C=C3/SC(=S)N(Cc4ccccc4)C3=O)o2)ccc1Cl	Diaphorase inh 52
Cc1ccc2[nH]c(=O)c(C(c3nnnn3CC3CCCO3)N3CCOCC3)cc2c1 (configuration not stated)	none
COCCn1c(N)c(C(=O)NCC2CCCO2)c2nc3ccccc3nc21 (configuration not stated)	none
Cc1ccc(Sc2cc(NCCCO)c([N+](=O)[O-])c3nonc23)cc1	none (no result: Diaphorase inh, G6PDH CS)
CNC[C@H](O)c1ccc(O)c(O)c1	Diaphorase inh 58.6, G6PDH CS 64.2
O=C(COc1ccc(Cl)cc1Cl)NC(=S)Nc1ccccc1C(=O)O	Diaphorase inh 53.4 (no result: HKDC1 inhibitor, PfG6PD inh)
N/C(COc1ncn(-c2ccccc2)n1)=N\S(=O)(=O)c1ccc(Cl)cc1Cl	Diaphorase inh 61
COc1ccc(N2CSC3=C(C#N)C(c4cccs4)CC(=O)N3C2)cc1 (configuration not stated)	Diaphorase inh 52.9
[O-]/[N+](=C\c1ccncc1)c1ccc(Br)cc1	PfG6PD inh 91.0
c1cnc2c(c1)ccc1cccnc12	G6PDH CS 53
CN(C)C=Nc1c(Br)cc(Br)c2nonc12	Diaphorase inh 62
O=C1CCCC2=C1C(c1ccccn1)Nc1ccc(C(=O)c3ccccc3)cc1N2 (configuration not stated)	none
O=C(O)/C(=C\c1ccc(Cl)c([N+](=O)[O-])c1)c1ccc(S(=O)(=O)N2CCCCC2)s1	Diaphorase inh 61
COc1ccc(Nc2ccc(Nc3ccc(OC)cc3)nn2)cc1	none
Cc1cccc(C(=O)N=c2c(C#N)cc3c(=O)n4cccc(C)c4nc3n2Cc2ccco2)c1	Diaphorase inh 60
CC(Sc1nnc(NC2CCCCC2)s1)C(=O)Nc1ccc2c(c1)C(=O)c1ccccc1C2=O (configuration not stated)	Diaphorase inh 56.2
O=C(C1=C[C@H](c2ccc(C(F)(F)F)cc2)C[C@H](OCc2ccc(CO)cc2)O1)N1CCCCCCC1	Diaphorase inh 50
O=C(NCc1ccc(Cl)cc1)C1CCCN1C(=O)Nc1ccccc1 (configuration not stated)	none (no result: Diaphorase inh, G6PDH CS)
Cc1ccc(C)c(S(=O)(=O)Nc2ccc(O)c(C(=O)O)c2)c1	none
O=C(CS(=O)(=O)c1c[nH]c2ccccc12)Nc1ccc(F)cc1	none (no result: Diaphorase inh, G6PDH CS)
COc1ccc(S(=O)(=O)N2CCOC2CNC(=O)C(=O)NCc2ccccc2Cl)cc1 (configuration not stated)	none (no result: Diaphorase inh, G6PDH CS)
CCOC(=O)c1cnc(-c2ccccc2)nc1Oc1ccc(Cl)cc1	none
Cc1ccccc1Nc1nnc(SCc2cc(=O)n3ccsc3n2)s1	none
CCOC(=O)c1ccc(S(=O)(=O)NNS(=O)(=O)c2ccc(C)cc2)cc1	none (no result: Diaphorase inh, G6PDH CS)
CC1(C)Cc2c(c(N3CCOCC3)nc3sc(C(=O)Nc4ccccc4)c(N)c23)CO1	none (no result: Diaphorase inh, G6PDH CS)
NC(=O)C1CCN(c2nc(-c3cccs3)cs2)CC1	PfG6PD inh 73 (no result: Diaphorase inh, G6PDH CS)
COc1ccc(-c2sc(Nc3ccccc3)n[n+]2-c2ccc(F)cc2)cc1Br	none (no result: Diaphorase inh, G6PDH CS)
COc1cccc(CNc2ccc(N3CCC(C)CC3)cc2)c1OC	Diaphorase inh 63
Cc1cnccc1CN(C)Cc1cn(C)nc1-c1cccc(Cl)c1	Diaphorase inh 50
COc1ccc(/C=N/n2c(-c3n[nH]c4c3CCC4)n[nH]c2=S)cc1OC	Diaphorase inh 63
COc1ccc(CCN(C)C(=O)CN2C(=O)NC3(CCCc4ccccc43)C2=O)cc1OC (configuration not stated)	none (no result: Diaphorase inh, G6PDH CS)
Cc1[nH]c2ccccc2c1C(C#N)(C#N)C1C(=O)c2ccccc2C1=O	HKDC1 inhibitor 57.1, PfG6PD inh 122.1 (no result: Diaphorase inh, G6PDH CS)
O=[N+]([O-])c1ccccc1NC(=S)N/N=C/c1ccc(O)c(O)c1	Diaphorase inh 72.1
Cc1ccc(S(=O)(=O)Nc2ccccc2C(=O)Nc2nc(-c3ccc(F)cc3)cs2)cc1	none
O=C(N/N=C/c1cccc([N+](=O)[O-])c1)c1nc2ccccc2c(=O)[nH]1	none (no result: Diaphorase inh, G6PDH CS)
CCCOc1ccc(-c2c(C(=O)N/N=C/c3cccs3)nnn2-c2nonc2N)cc1	none (no result: Diaphorase inh, G6PDH CS)
CC(=O)Oc1c(I)cc(I)cc1C(=O)Nc1ccc(Cl)cc1	none (no result: Diaphorase inh, G6PDH CS)
CC1=Nc2nc(N3CCCCC3)c(C#N)c3c4c(nc(c23)N1)N(c1ccc(C(C)C)cc1)C(=O)C4	Diaphorase inh 81
O=C(CCN1CCOCC1)NNC(=S)NC(=O)c1ccc(Br)cc1	Diaphorase inh 66
Nc1nc2c(s1)CCc1c-2cnn1-c1ccccc1	Diaphorase inh 66, G6PDH CS 62, PfG6PD inh 98
COc1ccc(NC(=O)Cc2c[nH]c3ccccc23)cc1S(=O)(=O)N1CCOCC1	none
CCN(C(=O)c1c(C)cc(=O)oc1C)c1ccc2c(c1)OCO2	none
CCOC(=O)Cn1c(=S)[nH]c2c(oc3ccc(Cl)cc32)c1=O	none
C[C@H](NC(=O)c1ncn2c1C(=O)NC[C@@H]2C)C(=O)OC(C)(C)C	none (no result: Diaphorase inh, G6PDH CS, HKDC1 inhibitor)
CCOC(=O)CCCNC(=O)CSc1nc2ccc(OCC)cc2[nH]1	Diaphorase inh 54
Oc1ccc(/C=N/Nc2ccnc3cc(Cl)ccc23)cc1O	none (no result: Diaphorase inh, G6PDH CS)
O=C1CCC(=O)c2ccc3c4c(ccc1c24)CC3	none (no result: Diaphorase inh, G6PDH CS)
O=C(NC1CCCC1)c1sc(=S)n2c1[nH]c(=O)c1ccccc12	Diaphorase inh 61.4
Cc1c(/C=C/C(=O)c2cccs2)cnn1C	none
CC(C)C(C(=O)NCC1CCCO1)N(C(=O)CNS(=O)(=O)c1ccccc1)C1CCCCC1 (configuration not stated)	none (no result: Diaphorase inh, G6PDH CS)
CC(=O)n1cc([C@H]2C=C(C(=O)N3CCN(Cc4ccccc4)CC3)O[C@@H](OCc3ccc(CO)cc3)C2)c2ccccc21	Diaphorase inh 52
Cc1[nH]c2ccccc2c1CC#N	none (no result: Diaphorase inh, G6PDH CS)
COC(=O)c1cccc(NS(=O)(=O)c2cccs2)c1C	none
COCCN=c1scc(-c2cccs2)n1/N=C/c1ccc(O)c(O)c1O	Diaphorase inh 69
CCOc1ncccc1C(=O)N(CC)CC(=O)NCc1ccc(Cl)cc1	none (no result: Diaphorase inh, G6PDH CS)
COc1cc2c(cc1NC(=O)C(C)Sc1ccc(NC(C)=O)cc1)oc1ccccc12 (configuration not stated)	Diaphorase inh 82
CN(C)c1ccc(NC2=C(Cl)C(=O)c3ccccc3C2=O)cc1	G6PDH CS 50.7
Cc1ccc(-c2n[nH]c(=S)n2/N=C/C=C/c2ccccc2[N+](=O)[O-])cc1	Diaphorase inh 55
N#Cc1c(N)sc(=S)c2c1CCN(Cc1ccccc1)C2	Diaphorase inh 82 (no result: HKDC1 inhibitor, PfG6PD inh)
CC(/C=N/n1c(-c2ccc(Cl)cc2)n[nH]c1=S)=C\c1ccco1	Diaphorase inh 53
